From ChEMBL document CHEMBL1932999, “Increased susceptibility to resveratrol of Helicobacter pylori strains isolated from patients with gastric carcinoma” (2011)
Values after ≈ are worked out from the molar mass of the structure shown.

Columns and labels:
Helicobacter pylori [1] = assay: Bactericidal activity against CagA-deficient Helicobacter pylori G104 isolated from chronic gastritis patient compound exposure followed by incubation on Columbia-blood agar plate for 3 to 5 days; format: functional, organism-based; conditions: TDE = time-dependent effect
Procedure, shortened: (§1)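 Broth microdilution MBC against clinical H. pylori isolates (cagA by PCR; stocks kept frozen in Columbia broth with 20% glycerol). Compound dissolved in water with 4% DMSO, filter-sterilized, double diluted in Brucella broth with 10% fetal bovine serum. Inoculum about 10^6 CFU/mL from 48 h microaerobic Brucella agar-BFS cultures. Plates held microaerobically at 37 °C for 24 and 48 h. Each well was then spotted onto Columbia-blood agar for 3-5 days. MBC is the lowest concentration giving no regrowth. Triplicate, mean ± SD.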

Helicobacter pylori [2] = assay: Bactericidal activity against CagA-expressing Helicobacter pylori MD6 isolated from chronic gastritis patient compound exposure followed by incubation on Columbia-blood agar plate for 3 to 5 days; format: functional, organism-based; conditions: TDE = time-dependent effect; procedure, shortened: as §1
Helicobacter pylori [3] = assay: Antibacterial activity against CagA-deficient Helicobacter pylori G104 isolated from chronic gastritis patient after 48 hrs compound exposure followed by incubation on Columbia-blood agar plate for 3 to 5 days; format: functional
Procedure, shortened: (§2)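 Compound dissolved in water with 4% DMSO, filter-sterilized, and serially twofold diluted in Brucella broth with 10% bovine fetal serum. Inoculum from 48 h microaerobic Brucella agar-BFS cultures, added at approximately 10^6 CFU/mL final. Broth incubated microaerobically at 37 °C for 24 or 48 h, then each dilution subcultured onto Columbia-blood agar. MBC is the lowest concentration with no growth on subculture. Triplicate; mean ± SD.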

Helicobacter pylori [4] = assay: Antibacterial activity against CagA-expressing Helicobacter pylori CCUG17874 isolated from chronic gastritis patient after 24 hrs compound exposure followed by incubation on Columbia-blood agar plate for 3 to 5 days; format: functional; procedure, shortened: as §2
Helicobacter pylori [5] = assay: Bactericidal activity against CagA-deficient Helicobacter pylori G204 isolated from chronic gastritis patient compound exposure followed by incubation on Columbia-blood agar plate for 3 to 5 days; format: functional, organism-based; conditions: TDE = time-dependent effect; procedure, shortened: as §1
Helicobacter pylori [6] = assay: Bactericidal activity against CagA-deficient Helicobacter pylori G50 isolated from chronic gastritis patient compound exposure followed by incubation on Columbia-blood agar plate for 3 to 5 days; format: functional, organism-based; conditions: TDE = time-dependent effect; procedure, shortened: as §1
Helicobacter pylori [7] = assay: Bactericidal activity against CagA-expressing Helicobacter pylori Ma01 isolated from chronic gastritis patient compound exposure followed by incubation on Columbia-blood agar plate for 3 to 5 days; format: functional, organism-based; conditions: TDE = time-dependent effect; procedure, shortened: as §1
Helicobacter pylori [8] = assay: Bactericidal activity against CagA-expressing Helicobacter pylori SI10 isolated from chronic gastritis patient compound exposure followed by incubation on Columbia-blood agar plate for 3 to 5 days; format: functional, organism-based; conditions: TDE = time-dependent effect; procedure, shortened: as §1
Helicobacter pylori [9] = assay: Antibacterial activity against CagA-expressing Helicobacter pylori 3Cb isolated from gastric carcinoma patient after 24 hrs compound exposure followed by incubation on Columbia-blood agar plate for 3 to 5 days; format: functional; procedure, shortened: as §2
Helicobacter pylori [10] = assay: Antibacterial activity against CagA-deficient Helicobacter pylori G21b isolated from chronic gastritis patient after 48 hrs compound exposure followed by incubation on Columbia-blood agar plate for 3 to 5 days; format: functional; procedure, shortened: as §2
Helicobacter pylori [11] = assay: Antibacterial activity against CagA-expressing Helicobacter pylori 18K7 isolated from gastric carcinoma patient after 48 hrs compound exposure followed by incubation on Columbia-blood agar plate for 3 to 5 days; format: functional; procedure, shortened: as §2
Helicobacter pylori [12] = assay: Bactericidal activity against CagA-deficient Helicobacter pylori G12 isolated from chronic gastritis patient compound exposure followed by incubation on Columbia-blood agar plate for 3 to 5 days; format: functional, organism-based; conditions: TDE = time-dependent effect; procedure, shortened: as §1
Helicobacter pylori [13] = assay: Antibacterial activity against CagA-expressing Helicobacter pylori 328 isolated from chronic gastritis patient after 48 hrs compound exposure followed by incubation on Columbia-blood agar plate for 3 to 5 days; format: functional; procedure, shortened: as §2
Helicobacter pylori [14] = assay: Antibacterial activity against CagA-expressing Helicobacter pylori 2Ca isolated from gastric carcinoma patient after 48 hrs compound exposure followed by incubation on Columbia-blood agar plate for 3 to 5 days; format: functional; procedure, shortened: as §2
Helicobacter pylori [15] = assay: Antibacterial activity against CagA-deficient Helicobacter pylori G12 isolated from chronic gastritis patient after 48 hrs compound exposure followed by incubation on Columbia-blood agar plate for 3 to 5 days; format: functional; procedure, shortened: as §2
Helicobacter pylori [16] = assay: Bactericidal activity against CagA-expressing Helicobacter pylori 328 isolated from chronic gastritis patient compound exposure followed by incubation on Columbia-blood agar plate for 3 to 5 days; format: functional, organism-based; conditions: TDE = time-dependent effect; procedure, shortened: as §1
Helicobacter pylori [17] = assay: Antibacterial activity against CagA-expressing Helicobacter pylori CCUG17874 isolated from chronic gastritis patient after 48 hrs compound exposure followed by incubation on Columbia-blood agar plate for 3 to 5 days; format: functional; procedure, shortened: as §2
Helicobacter pylori [18] = assay: Antibacterial activity against CagA-expressing Helicobacter pylori G20 isolated from chronic gastritis patient after 48 hrs compound exposure followed by incubation on Columbia-blood agar plate for 3 to 5 days; format: functional; procedure, shortened: as §2
Helicobacter pylori [19] = assay: Antibacterial activity against CagA-expressing Helicobacter pylori 1C1 isolated from gastric carcinoma patient after 48 hrs compound exposure followed by incubation on Columbia-blood agar plate for 3 to 5 days; format: functional; procedure, shortened: as §2
Helicobacter pylori [20] = assay: Antibacterial activity against CagA-expressing Helicobacter pylori G39 isolated from chronic gastritis patient after 24 hrs compound exposure followed by incubation on Columbia-blood agar plate for 3 to 5 days; format: functional; procedure, shortened: as §2
Helicobacter pylori [21] = assay: Antibacterial activity against CagA-expressing Helicobacter pylori 10K isolated from gastric carcinoma patient after 24 hrs compound exposure followed by incubation on Columbia-blood agar plate for 3 to 5 days; format: functional; procedure, shortened: as §2
Helicobacter pylori [22] = assay: Antibacterial activity against CagA-expressing Helicobacter pylori G39 isolated from chronic gastritis patient after 48 hrs compound exposure followed by incubation on Columbia-blood agar plate for 3 to 5 days; format: functional; procedure, shortened: as §2
Helicobacter pylori [23] = assay: Antibacterial activity against CagA-expressing Helicobacter pylori 1C1 isolated from gastric carcinoma patient after 24 hrs compound exposure followed by incubation on Columbia-blood agar plate for 3 to 5 days; format: functional; procedure, shortened: as §2
Helicobacter pylori [24] = assay: Antibacterial activity against CagA-deficient Helicobacter pylori NS23 isolated from chronic gastritis patient after 24 hrs compound exposure followed by incubation on Columbia-blood agar plate for 3 to 5 days; format: functional; procedure, shortened: as §2
Helicobacter pylori [25] = assay: Antibacterial activity against CagA-expressing Helicobacter pylori MDO21 isolated from chronic gastritis patient after 48 hrs compound exposure followed by incubation on Columbia-blood agar plate for 3 to 5 days; format: functional; procedure, shortened: as §2
Helicobacter pylori [26] = assay: Antibacterial activity against CagA-expressing Helicobacter pylori 328 isolated from chronic gastritis patient after 24 hrs compound exposure followed by incubation on Columbia-blood agar plate for 3 to 5 days; format: functional; procedure, shortened: as §2
Helicobacter pylori [27] = assay: Antibacterial activity against CagA-deficient Helicobacter pylori G12 isolated from chronic gastritis patient after 24 hrs compound exposure followed by incubation on Columbia-blood agar plate for 3 to 5 days; format: functional; procedure, shortened: as §2
Helicobacter pylori [28] = assay: Bactericidal activity against CagA-deficient Helicobacter pylori Ba142 isolated from chronic gastritis patient compound exposure followed by incubation on Columbia-blood agar plate for 3 to 5 days; format: functional, organism-based; conditions: TDE = time-dependent effect; procedure, shortened: as §1
Helicobacter pylori [29] = assay: Antibacterial activity against CagA-expressing Helicobacter pylori G27 isolated from chronic gastritis patient after 24 hrs compound exposure followed by incubation on Columbia-blood agar plate for 3 to 5 days; format: functional; procedure, shortened: as §2
Helicobacter pylori [30] = assay: Antibacterial activity against CagA-expressing Helicobacter pylori MDO21 isolated from chronic gastritis patient after 24 hrs compound exposure followed by incubation on Columbia-blood agar plate for 3 to 5 days; format: functional; procedure, shortened: as §2
Helicobacter pylori [31] = assay: Antibacterial activity against CagA-expressing Helicobacter pylori G27 isolated from chronic gastritis patient after 48 hrs compound exposure followed by incubation on Columbia-blood agar plate for 3 to 5 days; format: functional; procedure, shortened: as §2
Helicobacter pylori [32] = assay: Antibacterial activity against CagA-deficient Helicobacter pylori G104 isolated from chronic gastritis patient after 24 hrs compound exposure followed by incubation on Columbia-blood agar plate for 3 to 5 days; format: functional; procedure, shortened: as §2
Helicobacter pylori [33] = assay: Antibacterial activity against CagA-deficient Helicobacter pylori 328 KM isolated from chronic gastritis patient after 48 hrs compound exposure followed by incubation on Columbia-blood agar plate for 3 to 5 days; format: functional; procedure, shortened: as §2
Helicobacter pylori [34] = assay: Antibacterial activity against CagA-expressing Helicobacter pylori 10Kb isolated from gastric carcinoma patient after 48 hrs compound exposure followed by incubation on Columbia-blood agar plate for 3 to 5 days; format: functional; procedure, shortened: as §2
Helicobacter pylori [35] = assay: Antibacterial activity against CagA-expressing Helicobacter pylori 3Cb isolated from gastric carcinoma patient after 48 hrs compound exposure followed by incubation on Columbia-blood agar plate for 3 to 5 days; format: functional; procedure, shortened: as §2

Oc1ccc(/C=C/c2cc(O)cc(O)c2)cc1 [RESVERATROL]
Activity (Helicobacter pylori [1]): tde | Activity (Helicobacter pylori [2]): tde | MBC (Helicobacter pylori [3]): 295 µg/mL (≈ 1290 µM) | MBC (Helicobacter pylori [4]): 589 µg/mL (≈ 2580 µM) | Activity (Helicobacter pylori [5]): tde | Activity (Helicobacter pylori [6]): tde | Activity (Helicobacter pylori [7]): tde | Activity (Helicobacter pylori [8]): tde | MBC (Helicobacter pylori [9]): 40 µg/mL (≈ 175 µM) | MBC (Helicobacter pylori [10]): 295 µg/mL (≈ 1290 µM) | MBC (Helicobacter pylori [11]): 147 µg/mL (≈ 644 µM) | Activity (Helicobacter pylori [12]): tde | MBC (Helicobacter pylori [13]): 295 µg/mL (≈ 1290 µM) | MBC (Helicobacter pylori [14]): 160 µg/mL (≈ 701 µM) | MBC (Helicobacter pylori [15]): 324 µg/mL (≈ 1420 µM) | Activity (Helicobacter pylori [16]): tde | MBC (Helicobacter pylori [17]): 295 µg/mL (≈ 1290 µM) | MBC (Helicobacter pylori [18]): 640 µg/mL (≈ 2800 µM) | MBC (Helicobacter pylori [19]): 80 µg/mL (≈ 350 µM) | MBC (Helicobacter pylori [20]): 640 µg/mL (≈ 2800 µM) | MBC (Helicobacter pylori [21]): 74 µg/mL (≈ 324 µM) | MBC (Helicobacter pylori [22]): 320 µg/mL (≈ 1400 µM) | MBC (Helicobacter pylori [23]): 80 µg/mL (≈ 350 µM) | MBC (Helicobacter pylori [24]): 147 µg/mL (≈ 644 µM) | MBC (Helicobacter pylori [25]): 295 µg/mL (≈ 1290 µM) | MBC (Helicobacter pylori [26]): 295 µg/mL (≈ 1290 µM) | MBC (Helicobacter pylori [27]): 648 µg/mL (≈ 2840 µM) | Activity (Helicobacter pylori [28]): tde | MBC (Helicobacter pylori [29]): 295 µg/mL (≈ 1290 µM) | MBC (Helicobacter pylori [30]): 295 µg/mL (≈ 1290 µM) | MBC (Helicobacter pylori [31]): 295 µg/mL (≈ 1290 µM) | MBC (Helicobacter pylori [32]): 295 µg/mL (≈ 1290 µM) | MBC (Helicobacter pylori [33]): 147 µg/mL (≈ 644 µM) | MBC (Helicobacter pylori [34]): 147 µg/mL (≈ 644 µM) | MBC (Helicobacter pylori [35]): 40 µg/mL (≈ 175 µM)
